Laboratory results taken from ChEMBL document CHEMBL4414644, “A New Approach of Mitigating CYP3A4 Induction Led to the Discovery of Potent Hepatitis B Virus (HBV) Capsid Inhibitor with Optimal ADMET Profiles” (J Med Chem, 2019).
Blank lines part the entries; values can stand above or below the compound they belong to. The source made the active and inactive calls.

Legend:
[1] = Cytotoxicity in human HepDE19 cells assessed as reduction in cell viability incubated for 5 days by CCK8 assay; type: cell-based
Method in brief: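 HepDE19 cells were grown in DMEM-F12 with 10% FBS, penicillin/streptomycin and 0.5 mg/mL G418, then seeded at 5 × 10^3 cells/well. Compound exposure lasted 5 days. Viability was read with CCK-8 after 2 h at 37 °C, measuring OD450 and OD630. CC50 was the concentration killing 50% of cells; duplicate runs.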

[2] = Induction of CYP3A4 gene expression in cryopreserved human hepatocytes assessed as increase in CYP3A4 mRNA level at 10 uM incubated for 24 hrs by qRT-PCR analysis relative to rifampicin; type: ADME, cell-based
Method in brief: (§1)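 Cryopreserved hepatocytes from one human donor were seeded at 1 × 10^6 cells/mL and cultured 24 h in serum-free Williams E. Compounds at 0.1, 1.0 and 10 µM (0.1% DMSO) were added in triplicate for 24 h, with vehicle wells as negative controls. Positive controls were omeprazole for CYP1A2, phenobarbital for CYP2B6 and rifampicin for CYP3A4. mRNA was measured by TaqMan qRT-PCR normalised to PPIA (2^-ΔΔCT) and expressed as % of the positive control.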

[3] = Unbound fraction in human plasma at 1000 nM incubated for 5 hrs by LC-MS/MS analysis detection based equilibrium dialysis assay; type: ADME, cell-free
Method in brief: (§2)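 Equilibrium dialysis of pooled plasma against Soerensen buffer pH 7.4 used a 12–14 kDa cutoff membrane. Compounds were run in cassettes of 2–5 at 1000 nM total, with diazepam as the membrane-integrity control. Dialysis ran 5 h at 37 °C under 5% CO2, followed by LC–MS/MS of both compartments. Unbound fraction is the average of 3 tests.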

[4] = Ionization constant (acid), pKa of the compound; type: physicochemical
[5] = Induction of CYP3A4 gene expression in cryopreserved human hepatocytes assessed as increase in CYP3A4 mRNA level at 1 uM incubated for 24 hrs by qRT-PCR analysis relative to rifampicin; type: ADME, cell-based; method in brief: as §1
[6] = Apparent partition coefficient, logD of the compound at pH 7.4; type: physicochemical; conditions: octanol/water
[7] = in vivo; conditions: BALB/c, mouse, liver/plasma, po, 3 mg/kg
[8] = Volume of distribution at steady state in BALB/c mouse at 1 mg/kg, iv by LC-MS/MS analysis; type: ADME, organism-based; conditions: in vivo, read-out: Vdss
Method in brief: (§3)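 Female BALB/c mice (16–22 g; 12 animals) got a single IV dose of 1 mg/kg in 5% DMSO/40% PEG400/55% saline. Blood was taken into EDTA-K2 and spun at 2000 g for 5 min at 4 °C. Plasma was stored at -80 °C and quantified by LC–MS/MS. Parameters came from non-compartmental analysis, with BLQ values omitted.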

[9] = AUC (0 to infinity) in BALB/c mouse at 1 mg/kg, iv by LC-MS/MS analysis; type: ADME, organism-based; design: dose 1 mg/kg, route intravenous, time infinity; conditions: in vivo; method in brief: as §3
[10] = AUC (0 to infinity) in BALB/c mouse liver at 3 mg/kg, po by LC-MS/MS analysis; type: ADME, organism-based; design: dose 3 mg/kg, route oral, time infinity
Method in brief: (§4)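 Female BALB/c mice (16–22 g; 21 animals) got a single oral dose of 3 mg/kg in 2% Klucel, Tween 80, 0.1% parabens in water. EDTA-K2 plasma was taken at each time point. Livers were harvested right after blood sampling, rinsed in cold saline, weighed and snap-frozen. Both matrices were quantified by LC–MS/MS and analysed non-compartmentally, omitting BLQs.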

[11] = Cmax in BALB/c mouse at 3 mg/kg, po by LC-MS/MS analysis; type: ADME, organism-based; design: dose 3 mg/kg, route oral; conditions: in vivo; method in brief: as §4
[12] = Half life in BALB/c mouse at 1 mg/kg, iv by LC-MS/MS analysis; type: ADME, organism-based; conditions: in vivo; method in brief: as §3
[13] = molecular target: Voltage-gated inwardly rectifying potassium channel KCNH2 (Homo sapiens, UniProt Q12809); assay: Inhibition of human ERG
Sequence of Voltage-gated inwardly rectifying potassium channel KCNH2 (Q12809 whole entry): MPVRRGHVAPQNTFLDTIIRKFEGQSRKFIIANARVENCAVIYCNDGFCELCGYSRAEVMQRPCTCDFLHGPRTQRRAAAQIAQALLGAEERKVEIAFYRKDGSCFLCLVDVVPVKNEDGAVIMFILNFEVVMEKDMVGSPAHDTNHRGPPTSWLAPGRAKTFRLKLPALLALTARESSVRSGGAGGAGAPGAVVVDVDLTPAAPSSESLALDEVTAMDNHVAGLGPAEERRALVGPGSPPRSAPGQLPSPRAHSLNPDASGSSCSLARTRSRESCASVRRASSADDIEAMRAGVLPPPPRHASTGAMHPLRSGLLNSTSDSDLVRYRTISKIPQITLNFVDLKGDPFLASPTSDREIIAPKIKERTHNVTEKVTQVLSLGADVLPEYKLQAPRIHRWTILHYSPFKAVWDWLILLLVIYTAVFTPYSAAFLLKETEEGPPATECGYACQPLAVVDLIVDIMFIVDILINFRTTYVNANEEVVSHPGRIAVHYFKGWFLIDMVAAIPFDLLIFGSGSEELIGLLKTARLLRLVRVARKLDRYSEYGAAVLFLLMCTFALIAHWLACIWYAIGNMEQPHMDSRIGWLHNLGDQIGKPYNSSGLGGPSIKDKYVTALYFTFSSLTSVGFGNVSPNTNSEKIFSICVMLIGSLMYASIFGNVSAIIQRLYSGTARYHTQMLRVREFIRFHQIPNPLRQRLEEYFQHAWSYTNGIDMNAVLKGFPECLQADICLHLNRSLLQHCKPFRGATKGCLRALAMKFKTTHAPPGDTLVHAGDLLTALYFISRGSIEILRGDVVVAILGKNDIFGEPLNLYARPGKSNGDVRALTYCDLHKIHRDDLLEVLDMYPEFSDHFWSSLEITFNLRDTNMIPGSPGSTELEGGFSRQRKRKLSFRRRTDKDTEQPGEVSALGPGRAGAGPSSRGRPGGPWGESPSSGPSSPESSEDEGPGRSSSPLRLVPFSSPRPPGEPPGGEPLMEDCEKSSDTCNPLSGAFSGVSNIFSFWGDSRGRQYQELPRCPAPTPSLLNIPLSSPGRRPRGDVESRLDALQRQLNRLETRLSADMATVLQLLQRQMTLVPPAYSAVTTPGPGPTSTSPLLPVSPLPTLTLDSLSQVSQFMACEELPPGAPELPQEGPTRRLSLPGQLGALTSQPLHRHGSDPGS

[14] = Toxicity in rat by 5-day mini-tox study; conditions: in vivo, 120 h
[15] = Drug metabolism in cryopreserved human hepatocytes assessed as glucuronide conjugation of carboxylic acid group at 1 uM incubated up to 120 mins by LC-MS/MS analysis; type: ADME, cell-based, Hepatocyte; conditions: 2 h
[16] = system: Hepatitis B virus; assay: Antiviral activity against HBV infected in BALB/c mouse hydrodynamic injection model hydrodynamically injected with replication-competent HBV DNA plasmid assessed as reduction in HBV DNA level in plasma at 3 mg/kg, po BID for 5 days by RT-qPCR analysis; type: functional, organism-based
Method in brief: (§5)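 Used female BALB/c mice aged 6–8 weeks carrying an HBV genotype D genome delivered by tail-vein hydrodynamic plasmid injection. Animals received vehicle or drug orally at the stated frequency for 5 days. Plasma and liver were sampled at set time points, and HBV DNA was quantified by real-time qPCR. Error bars are SEM.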

[17] = Induction of CYP2B6 gene expression in cryopreserved human hepatocytes assessed as increase in CYP2B6 mRNA level at 10 uM incubated for 24 hrs by qRT-PCR analysis relative to phenobarbital
[18] = Induction of CYP2B6 gene expression in cryopreserved human hepatocytes assessed as increase in CYP2B6 mRNA level at 0.1 uM incubated for 24 hrs by qRT-PCR analysis relative to phenobarbital
[19] = Plasma clearance in BALB/c mouse at 1 mg/kg, iv by LC-MS/MS analysis; type: ADME, organism-based; method in brief: as §3
[20] = Induction of CYP1A2 gene expression in cryopreserved human hepatocytes assessed as increase in CYP1A2 mRNA level at 1 uM incubated for 24 hrs by qRT-PCR analysis relative to omeprazole; type: ADME, cell-based; method in brief: as §1
[21] = Permeability at 150 uM by PAMPA; type: ADME; conditions: read-out: permeability
Method in brief: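 PAMPA: DMSO stock was diluted to 150 µM (<2% DMSO) in donor buffer of 0.05 M MOPSO pH 6.5 with 0.5% glycocholic acid. The acceptor was 0.05 M MOPSO pH 6.5. The membrane was 10% egg lecithin with 0.5% cholesterol in dodecane. Donor and acceptor concentrations were read at start and at ~18 h; results in 10^-6 cm/s.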

[22] = AUC (0 to infinity) in BALB/c mouse plasma at 3 mg/kg, po by LC-MS/MS analysis; type: ADME, organism-based; design: dose 3 mg/kg, route oral, time infinity; method in brief: as §4
[23] = Induction of CYP1A2 gene expression in cryopreserved human hepatocytes assessed as increase in CYP1A2 mRNA level at 0.1 uM incubated for 24 hrs by qRT-PCR analysis relative to omeprazole; type: ADME, cell-based; method in brief: as §1
[24] = Solubility in pH 6.5 phosphate buffer stirred for 1 hr and shaken for 2 hrs by HPLC-UV based LYSA solubility assay; type: physicochemical
Method in brief: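 Duplicate samples from 10 mM DMSO stock were dried, taken up in 0.05 M phosphate pH 6.5, stirred 1 h, shaken 2 h and left overnight. They were then filtered and the filtrate plus a 1/10 dilution analysed by HPLC-UV. Quantification used a four-point calibration; results in µg/mL.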

[25] = Induction of CYP1A2 gene expression in cryopreserved human hepatocytes assessed as increase in CYP1A2 mRNA level at 10 uM incubated for 24 hrs by qRT-PCR analysis relative to omeprazole; type: ADME, cell-based; method in brief: as §1
[26] = Induction of CYP3A4 gene expression in cryopreserved human hepatocytes assessed as increase in CYP3A4 mRNA level at 0.1 uM incubated for 24 hrs by qRT-PCR analysis relative to rifampicin; type: ADME, cell-based; method in brief: as §1
[27] = Unbound fraction in mouse plasma at 1000 nM incubated for 5 hrs by LC-MS/MS analysis detection based equilibrium dialysis assay; type: ADME, cell-free; method in brief: as §2
[28] = system: Hepatitis B virus; assay: Antiviral activity against HBV infected in BALB/c mouse hydrodynamic injection model hydrodynamically injected with replication-competent HBV DNA plasmid assessed as reduction in HBV DNA level in liver at 12 mg/kg, po BID for 5 days by RT-qPCR analysis; type: functional, organism-based; method in brief: as §5
[29] = system: Hepatitis B virus; assay: Antiviral activity against HBV infected in BALB/c mouse hydrodynamic injection model hydrodynamically injected with replication-competent HBV DNA plasmid assessed as reduction in HBV DNA level in liver at 3 mg/kg, po BID for 5 days by RT-qPCR analysis; type: functional, organism-based; method in brief: as §5
[30] = system: Hepatitis B virus; assay: Antiviral activity against HBV infected in BALB/c mouse hydrodynamic injection model hydrodynamically injected with replication-competent HBV DNA plasmid assessed as reduction in HBV DNA level in plasma at 12 mg/kg, po BID for 5 days by RT-qPCR analysis; type: functional, organism-based; method in brief: as §5
[31] = Ionization constant (base), pKa of the compound; type: physicochemical
[32] = Oral bioavailability in BALB/c mouse at 3 mg/kg by LC-MS/MS analysis; type: ADME, organism-based; conditions: in vivo; method in brief: as §4
[33] = Induction of CYP2B6 gene expression in cryopreserved human hepatocytes assessed as increase in CYP2B6 mRNA level at 1 uM incubated for 24 hrs by qRT-PCR analysis relative to phenobarbital

Structure (SMILES): CCOC(=O)C1=C(CN2CCOC[C@H]2C(=O)O)NC(c2nccs2)=N[C@H]1c1ccc(Cl)c(F)c1
- CC50 at 120 h [1]: 24 µM

Structure (SMILES): COC(=O)C1=C(CN2CC(F)(F)C[C@H]2C(=O)O)NC(c2nccs2)=N[C@H]1c1ccc(F)c(F)c1
- CC50 at 120 h [1]: 56 µM
- Activity [2]: 52%

Structure (SMILES): COC(=O)C1=C(CN2CC(F)(F)C[C@H]2C(=O)O)NC(c2nccs2)=N[C@H]1c1ccc(F)cc1F
- CC50 at 120 h [1]: > 100 µM
- Activity [2]: 96%

Structure (SMILES): CCOC(=O)C1=C(CN2CCOC[C@H]2C(=O)O)NC(c2nccs2)=N[C@H]1c1cccc(F)c1
- CC50 at 120 h [1]: 69 µM
- Activity [2]: 94%

Structure (SMILES): CCOC(=O)C1=C(CN2CCOC[C@H]2C(=O)O)NC(c2nccs2)=N[C@H]1c1ccc(F)cc1Cl
- CC50 at 120 h [1]: > 100 µM
- Activity [2]: 173%

Structure (SMILES): CCOC(=O)C1=C(CN2CCOC[C@H]2C(=O)O)NC(c2nccs2)=N[C@H]1c1cc(F)c(F)c(F)c1
- CC50 at 120 h [1]: > 100 µM
- Activity [2]: 72%

Structure (SMILES): CCOC(=O)C1=C(CN2CC(F)(F)C[C@H]2C(=O)O)NC(c2nccs2)=N[C@H]1c1ccc(F)cc1Cl
- CC50 at 120 h [1]: > 100 µM
- Activity [2]: 123%

Second part, led by results:

- Activity [2]: 109%
Structure (SMILES): COC(=O)C1=C(CN2CC(F)(F)C[C@H]2C(=O)O)NC(c2nccs2)=N[C@H]1c1ccc(F)cc1Cl
- CC50 at 120 h [1]: 65 µM

- fraction unbound at 5 h, 1 µM [3]: 0.031
- pKa [4]: 1.8
- Activity [5]: 7.5%
- logD [6]: 0.38
- Kp [7]: 38
- Vd [8]: 2.7 L/kg
- AUC(0-inf) [9]: 408 ng·h/mL
- AUC(0-inf) [10]: 20000 ng·h/mL
- Cmax [11]: 254 ng/mL
- half-life [12]: 2.3 h
- Drug metabolism [15]: Metabolite_Detected
- Activity [17]: 1.4%
- Activity [2]: 25%
- Activity [18]: 1.3%
- clearance [19]: 40.9 mL/min/kg
- Activity [20]: 0.9%
- Papp at 150 µM [21]: 2.4 ×10⁻⁶ cm/s
- AUC(0-inf) [22]: 527 ng·h/mL
- Activity [23]: 1%
- solubility [24]: > 631 µg/mL
- Activity [25]: 1.7%
- Activity [26]: 2%
- fraction unbound at 5 h, 1 µM [27]: 0.04
- pKa [31]: 5.9
- bioavailability [32]: 43.1%
- Activity [33]: 1.5%
Structure (SMILES): COC(=O)C1=C(CN2CCOC[C@H]2C(=O)O)NC(c2nccs2)=N[C@H]1c1ccc(Cl)c(F)c1
- inhibition (INH) [13]: Not Active
- Activity [14]: Non-Toxic
- Activity [16]: Active
- CC50 at 120 h [1]: > 100 µM
- Activity [28]: Active
- Activity [29]: Active
- Activity [30]: Active

- Activity [2]: 105%
Structure (SMILES): CCOC(=O)C1=C(CN2CCOC[C@H]2C(=O)O)NC(c2nccs2)=N[C@H]1c1ccc(F)c(F)c1F
- CC50 at 120 h [1]: 49 µM
